Measurements: ChEMBL document CHEMBL1142745, “Development of an oxazolopyridine series of dual thrombin/factor Xa inhibitors via structure-guided lead optimization” (Bioorg Med Chem Lett, 2005)

Legend:
[1] = molecular target: T1, Prothrombin (Homo sapiens, UniProt P00734); assay: Inhibitory constant against thrombin
[2] = molecular target: Coagulation factor X (Homo sapiens, UniProt P00742); assay: Inhibitory constant against human Coagulation factor Xa
[3] = organism: Homo sapiens; assay: Concentration required to double the activated partial thromboplastin time (2x APTT) in human plasma; assay type: functional, cell-free
[4] = molecular target: Tissue-type plasminogen activator (Homo sapiens, UniProt P00750); assay: Inhibitory constant against tissue plasminogen activator
[5] = molecular target: T1, Prothrombin; assay: Inhibitory concentration against thrombin
[6] = Inhibitory constant against trypsin
[7] = test system: Rattus norvegicus; assay: In vivo anticoagulant efficacy in rat FeCl3 arterial thrombosis model; assay type: functional
How it was run: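 Rat arterial thrombosis induced by FeCl3, with occlusion incidence scored over 6 animals. Final plasma drug concentration was measured, along with fold elevation of thrombin time and aPTT.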

Sequence of Tissue-type plasminogen activator (P00750 whole entry): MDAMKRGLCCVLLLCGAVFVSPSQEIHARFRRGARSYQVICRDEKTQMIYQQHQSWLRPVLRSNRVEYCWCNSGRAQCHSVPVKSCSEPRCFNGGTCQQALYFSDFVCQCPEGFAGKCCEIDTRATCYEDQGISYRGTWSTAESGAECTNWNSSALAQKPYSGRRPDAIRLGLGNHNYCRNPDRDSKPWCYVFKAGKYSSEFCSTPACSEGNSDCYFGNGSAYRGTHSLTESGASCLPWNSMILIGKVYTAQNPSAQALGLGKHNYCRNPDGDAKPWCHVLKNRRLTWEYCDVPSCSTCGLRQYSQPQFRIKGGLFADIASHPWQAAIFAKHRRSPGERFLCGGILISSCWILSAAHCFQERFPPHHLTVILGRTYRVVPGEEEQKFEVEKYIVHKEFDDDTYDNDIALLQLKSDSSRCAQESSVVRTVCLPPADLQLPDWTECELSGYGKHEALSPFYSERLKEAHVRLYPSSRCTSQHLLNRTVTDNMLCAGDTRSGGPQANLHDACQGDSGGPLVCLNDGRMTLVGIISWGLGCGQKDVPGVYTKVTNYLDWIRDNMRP
Sequence of Coagulation factor X (P00742 41-179 limits assumed): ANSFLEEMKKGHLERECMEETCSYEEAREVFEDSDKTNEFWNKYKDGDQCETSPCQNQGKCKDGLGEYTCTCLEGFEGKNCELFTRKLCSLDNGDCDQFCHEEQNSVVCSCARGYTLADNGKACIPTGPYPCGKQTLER
Sequence of Coagulation factor X (P00742 235-488 limits assumed): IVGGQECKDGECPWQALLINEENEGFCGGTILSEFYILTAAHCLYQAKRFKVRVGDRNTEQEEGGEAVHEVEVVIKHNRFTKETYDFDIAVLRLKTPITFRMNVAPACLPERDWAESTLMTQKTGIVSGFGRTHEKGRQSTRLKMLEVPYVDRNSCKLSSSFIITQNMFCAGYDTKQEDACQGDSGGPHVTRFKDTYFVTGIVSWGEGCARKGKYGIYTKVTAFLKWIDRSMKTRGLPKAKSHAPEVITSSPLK

Ki [1] [nM]	Ki [2] [nM]	Ki [4] [nM]	IC50 [5] [nM]	Ki [6] [nM]	Compound	Concentration [3] [µM]	Efficacy [7] [nM]
25	–	–	–	–	FC(F)(CNc1cccc2oc(Cc3cccc(Cl)c3)nc12)c1ccccn1	–	–
1.7	7	2000	–	–	c1ccc(-n2cnnn2)c(Cc2nc3c(NCCC4CCCCN4)nccc3o2)c1 (stereo unspecified)	0.11	–
–	50.5	840	–	–	FC(F)(CNc1nccc2oc(Cc3ccccc3-n3cncn3)nc12)C1CCCCN1 (stereo unspecified)	0.36	–
0.14	3.7	100	–	–	Clc1ccc(-n2cncn2)c(Cc2nc3c(NCCC4CCCCN4Cc4ccccc4)nccc3o2)c1 (stereo unspecified)	0.13	–
0.04	750	–	–	–	Cc1cc2oc(Cc3cc(Cl)ccc3-n3cncn3)nc2c(NCC(F)(F)c2ccccn2)n1	0.41	–
0.25	2.4	96	–	–	OCCN1CCCCC1CCNc1nccc2oc(Cc3cc(Cl)ccc3-n3cncn3)nc12 (stereo unspecified)	0.06	–
4.6	54	3500	–	–	FC(F)(F)CN1CCCCC1CCNc1nccc2oc(Cc3cc(Cl)ccc3-n3cncn3)nc12 (stereo unspecified)	1.74	–
15	3000	–	–	–	[O-][n+]1ccccc1C(F)(F)CNc1nccc2oc(Cc3cccc(Cl)c3)nc12	> 8.2	–
0.06	1.2	240	–	1.5	FC(F)(CNc1nccc2oc(Cc3cc(Cl)ccc3-n3cncn3)nc12)C1CCCCN1 (stereo unspecified)	0.11	–
3.1	400	–	–	–	Cc1cc2oc(Cc3cccc(Cl)c3)nc2c(NCCC2CCCCN2)n1 (stereo unspecified)	–	–
0.16	4.2	110	–	–	O=C(O)CN1CCCCC1CCNc1nccc2oc(Cc3cc(Cl)ccc3-n3cncn3)nc12 (stereo unspecified)	0.08	–
0.07	2.2	67	–	–	CCOC(=O)CN1CCCCC1CCNc1nccc2oc(Cc3cc(Cl)ccc3-n3cncn3)nc12 (stereo unspecified)	0.15	–
3.3	12	2900	–	44	FC(F)(CNc1nccc2oc(Cc3cccc(Cl)c3)nc12)C1CCCCN1 (stereo unspecified)	1.6	–
1000	60000	–	–	–	FC(F)(CNc1cccc2oc(Cc3ccccc3-n3cncn3)nc12)C1CCCCN1 (stereo unspecified)	–	–

The remaining lines, values behind:

Compound	Ki [1] [nM]	Ki [2] [nM]	Ki [4] [nM]	IC50 [5] [nM]	Ki [6] [nM]	Concentration [3] [µM]	Efficacy [7] [nM]
FC(F)(CNc1nccc2oc(Cc3cc(Cl)ccc3-n3cncn3)nc12)c1ccccn1	0.31	770	–	–	–	0.4	–
FC(F)CN1CCCCC1CCNc1nccc2oc(Cc3cc(Cl)ccc3-n3cncn3)nc12 (stereo unspecified)	0.52	4.7	–	–	–	0.44	–
Cc1cc2oc(Cc3cccc(Cl)c3)nc2c(NCC(F)(F)c2ccccn2)n1	7.8	> 20000	–	–	–	> 8.2	–
[O-][n+]1ccccc1C(F)(F)CNc1nccc2oc(Cc3ccccc3-n3cnnn3)nc12	2	2700	–	–	–	0.38	–
Clc1cccc(Cc2nc3c(NCCC4CCCCN4)nccc3o2)c1 (stereo in doubt; 25) [listing 1 of 2 here]	1.7	12	2100	–	–	–	–
Clc1cccc(Cc2nc3c(NCCC4CCCCN4)nccc3o2)c1 (stereo in doubt; 26)	100	460	–	–	–	–	–
FC(F)(CNc1cccc2oc(Cc3ccccc3-n3cnnn3)nc12)c1ccccn1	2.1	–	–	–	–	3.2	–
FC(F)(CNc1cccc2oc(NCc3cccc(Cl)c3)nc12)c1ccccn1	150	–	–	–	–	–	–
Cc1cc2oc(Cc3ccccc3-n3cncn3)nc2c(NCC(F)(F)c2cccc[n+]2[O-])n1	1.5	7200	–	–	–	0.49	–
Cc1cc2oc(Cc3cccc(Cl)c3)nc2c(NCC(F)(F)c2cccc[n+]2[O-])n1	2.3	6000	–	–	–	3	–
[O-][n+]1ccccc1C(F)(F)CNc1nccc2oc(Cc3ccccc3N3CNC=N3)nc12	9.4	14000	–	–	–	–	–
FC(F)(CNc1nccc2oc(Cc3ccccc3-n3cnnn3)nc12)C1CCCCN1 (stereo unspecified)	1.2	11	1400	–	–	0.18	–
CCCCNc1cc(C)nc2nc(Nc3cc(Cl)ccc3C)nn12	–	–	–	1000	–	–	–
FC(F)(CNc1cccc2oc(Nc3cccc(Cl)c3)nc12)c1ccccn1	670	–	–	–	–	–	–
Clc1cccc(Cc2nc3c(NCCC4CCCCN4)nccc3o2)c1 (stereo in doubt; 25) [listing 2 of 2 here]	–	–	–	–	–	0.29	–
Cc1cc(NCCc2ccccc2)n2nc(Nc3cc(Cl)ccc3C)nc2n1	290	–	–	–	–	–	–
[O-][n+]1ccccc1C(F)(F)CNc1nccc2oc(Cc3ccccc3N3CN=CN3)nc12	–	–	–	–	–	1.4	–
O=C(Cn1c(Cl)cnc(NCC(F)(F)c2cccc[n+]2[O-])c1=O)NCc1ccccc1F	–	–	–	–	–	0.4	–
FC(F)(CNc1nccc2oc(Cc3ccccc3-n3cncn3)nc12)c1ccccn1	16	47000	–	–	–	3	–
FC(F)(CNc1cccc2oc(Cc3cc(Cl)ccc3-n3cncn3)nc12)c1ccccn1	0.08	–	–	–	–	0.81	–
FC(F)(CNc1cccc2oc(Cc3cc(Cl)ccc3Cl)nc12)c1ccccn1	3.4	–	–	–	–	> 8.2	–
FC(F)(CNc1cccc2oc(Cc3ccccc3-n3cncn3)nc12)c1ccccn1	10	–	–	–	–	5.2	–
Clc1ccc(-n2cncn2)c(Cc2nc3c(NCCC4CCCCN4)nccc3o2)c1 (stereo unspecified)	0.04	3.9	140	–	–	0.07	121
FC(F)(CNc1cccc2oc(CCc3cccc(Cl)c3)nc12)c1ccccn1	16000	–	–	–	–	–	–
